Hits are enriched below; roughly 10% of the tested compounds scored in any of these assays.
PMI act: activators of human phosphomannose isomerase. activation factor at 20 µM. 190,000 tested, 0.005% active. purified human PMI, coupled resazurin fluorescence, 20 min; hits give high values; 1 = vehicle control, 0 substrate-free wells;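 active means activation factor of 2 or more at 20 µM, relative to plate controls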
Target sequence (P34949 whole entry, looked up): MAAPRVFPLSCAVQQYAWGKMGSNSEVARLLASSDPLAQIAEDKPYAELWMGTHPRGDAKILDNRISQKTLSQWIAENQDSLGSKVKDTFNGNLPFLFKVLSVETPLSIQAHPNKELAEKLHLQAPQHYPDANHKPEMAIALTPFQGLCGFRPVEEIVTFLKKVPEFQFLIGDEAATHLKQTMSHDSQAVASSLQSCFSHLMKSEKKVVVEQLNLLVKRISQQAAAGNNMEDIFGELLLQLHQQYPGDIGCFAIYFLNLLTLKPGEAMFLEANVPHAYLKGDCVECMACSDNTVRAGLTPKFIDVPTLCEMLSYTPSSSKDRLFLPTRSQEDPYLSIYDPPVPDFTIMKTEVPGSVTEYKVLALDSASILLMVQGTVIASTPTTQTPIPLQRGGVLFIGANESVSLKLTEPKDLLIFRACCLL
Lmaj promast: Leishmania major promastigote growth inhibition; Leishmania major promastigotes, resazurin fluorescence viability; inhibition, % at 10 µM; 200,000 tested, 9% active; AID 1063; in the data active means inhibition above about 50%;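 further: promastigotes grown with compound for 44 hours at 28 °C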
WT yeast gro inh: growth inhibition of WT yeast, mitochondrial fusion screen; AID 1362; mitochondrial fusion phenotypic screen, WT strain; inhibition, % at 10 µM; 190,000 tested, 2.1% active; in the data active means inhibition above about 58%; tested in S. cerevisiae
Diaphorase act: activates diaphorase or chemically reduces, flagging diaphorase assay artifacts; 190,000 tested, 0.005% active; AID 1229; Diaphorase/resazurin coupled assay, resorufin fluorescence, 16 min; hits give high values; 1 = vehicle wells, 0 = NADH-free wells; activation factor at 20 µM;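 active means diaphorase activity raised at least twofold by the compound at 20 µM; inactive means activation factor below 2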
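Test system: Clostridium kluyveri diaphorase, purified enzyme. Buffer or medium: 50 mM HEPES pH 7.4 buffer plus MgCl2 and Tween 20. Also added: 0.114 mM NADH and 0.1 mM resazurin, final amounts. Dosing: compound 20 µM once, DMSO 1%. Schedule: 16 min enzyme reaction, ambient temperature. Detection: fluorescence of resorufin, 544 nm excitation, 590 nm emission.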
PMI act satM6P: activators of human phosphomannose isomerase at near-saturating mannose 6-phosphate; P34949; coupled PMI enzyme assay, resazurin fluorescence, 20 min; hits give high values; 1 = untreated enzyme, 0 = substrate-free blank; activation factor at 20 µM; 190,000 tested, 0.34% active;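 active means activation factor of 2 or more at 20 µM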
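Technique: Diaphorase-driven resazurin-to-resorufin fluorescence, excitation 544, emission 590 nm | Assay system: Human PMI in coupled enzyme assay | Times: Enzyme reaction with compound 20 min at room temperature | Medium: HEPES-buffered pH 7.4 with magnesium and detergent | Reagent: Mannose-6-phosphate 1.0 mM (near-saturating) plus 0.22 mM NADP+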
Active calls of the source: *; . = no result shown.

SMILES	PMI act	Lmaj promast	WT yeast gro inh	Diaphorase act	PMI act satM6P
COc1ccccc1NC(=S)N(Cc1ccc(C(=O)O)cc1)Cc1ccc(OC)c(OC)c1	1	4	-2	1	1
COc1ccccc1NC(=O)C(=O)N/N=C/c1ccc([N+](=O)[O-])s1	1.3	100*	13	1.1	1
NS(=O)(=O)c1ccc(CNC(=O)CCSCCC(=O)NCc2ccc(S(N)(=O)=O)cc2)cc1	1.1	-5	-13	1.1	1
O=C(NC1CCC(c2ccccc2)CC1)c1cccnc1 (centres undefined)	1.1	-5	-23	1.2	1.1
O=C(OCC1OC2OC3(CCCCC3)OC2C2OC3(CCCCC3)OC12)c1ccccc1 (centres undefined)	0.8	-1	74*	0.9	0.9
COc1ccc(CN=Cc2[nH]c3ccc(Br)c(Cl)c3c2O)cc1	0.9	99*	51	0.8	1
Cc1nn(C)c(C)c1CCC(=O)O	.	-5	6	.	.
CCOc1ccc(-c2nnc(NC(=O)c3ccc(OCC(C)C)c(OC)c3)o2)cc1	1.1	98*	64*	0.9	1.1
Clc1cc(Cl)cc(C2=NCCC(c3ccccc3)O2)c1 (centres undefined)	0.9	0	75*	0.8	0.8
CN(C)S(=O)(=O)c1cccc(NS(=O)(=O)c2ccc(Cl)s2)c1	1	-1	8	0.9	1
O=C(Nc1cccc([N+](=O)[O-])c1)c1ccncc1	0.9	9	7	0.9	0.9
Cc1ccc(C)c2[nH]c(=O)c(C(c3nnnn3C(C)(C)C)N3CC=C(c4ccc(F)cc4)CC3)cc12 (centres undefined)	0.9	97*	-13	0.9	1
COc1ccc(N2C3=C(CC4=C2CC(C)(C)CC4=O)C(=O)CC(C)(C)C3)cc1	1.2	100*	-6	0.8	1.2
CC1CC1C(=O)Nc1nc(-c2cccs2)c(-c2cccs2)s1 (centres undefined)	0.9	62*	76*	0.7	0.9
CC1CCN(CCCCOc2ccccc2-c2ccccc2)CC1	1	99*	43	0.9	1.1
COc1cccc2sc(NN)nc12	1.5	60*	20	0.9	1.3
C/C(CCC(=O)OC[C@H]1O[C@H](C#Cc2ccccc2)C=C[C@@H]1Oc1ccc(C)cc1)=N\O[C@@H](C)CN1CCCCc2nc(C)c(C)cc21	1	11	20	0.9	0.9
Cc1[nH][nH]c(=O)c1C=NCc1ccc(Cl)cc1	1	-1	-19	0.9	1
CCOc1ccc(NC(C)c2cc(Cl)ccc2O)cc1 (centres undefined)	0.8	1	7	0.7	0.8
Nc1ccc(Sc2cnn(-c3ccccc3)c(=O)c2Cl)cc1	0.9	14	-3	1	1
COc1ccc(-c2nc3ccccc3n2Cc2ccccc2)cc1	0.9	53*	45	1	0.9
Cc1nc(Nc2ccc(S(=O)(=O)N3CCCCC3C)cc2)c2nnn(Cc3ccccc3)c2n1 (centres undefined)	0.8	90*	-5	0.8	0.8
Cc1cc(C)c2c(c1)-c1c(ssc1=S)C(C)(C)N2C(=O)CN1C(=O)c2ccccc2C1=O	1	97*	18	0.9	0.9
CC(=O)N(c1nc(CCl)cs1)c1c(C)cc(C)cc1C	1.1	41	-3	0.9	1
Cc1cccc(Nc2nnc(-c3ccc(N4CCOCC4)c([N+](=O)[O-])c3)c3ccccc23)c1	0.8	44	-6	0.8	0.9
SMILES	PMI act	Lmaj promast	WT yeast gro inh	Diaphorase act	PMI act satM6P
C=CCn1c(SCC(=O)NC(=O)c2cccc([N+](=O)[O-])c2)nnc1-c1ccccc1	1	-4	-9	0.8	0.9
O=C(Nc1ccccc1C(F)(F)F)c1c(F)cccc1Cl	0.9	-3	-4	0.7	0.9
COc1cc(/C=C/c2ccc3cccc(OC)c3n2)c(OC(C)=O)c([N+](=O)[O-])c1	0.9	14	23	0.7	1
COc1ccc(CCN=C(N)NS(=O)(=O)c2ccc(OC)cc2)cc1	0.9	-9	-12	0.9	1
Cc1sc(NC(=O)c2ccco2)c(C(c2cccnc2)N2CCCC2)c1C (centres undefined)	1	99*	31	0.8	1
CCOc1cc(/C=N/NC(=O)COc2ccccc2C)ccc1OC(=O)c1cccs1	0.8	-3	65*	0.9	1
N#CC1=C(SCC(N)=O)NC2=C(C(=O)c3ccccc32)C1c1ccc(Cl)cc1 (centres undefined)	1.1	10	-4	0.8	1.1
O=C(Nc1ccc(Cl)cc1C(F)(F)F)c1ccccc1	0.9	-6	-7	0.9	1
OCCC1CN(Cc2nc(-c3ccccc3)cs2)CCN1C1CCCC1 (centres undefined)	1.1	84*	-8	1	1
COc1cc(/C=N/Nc2ccc(Cl)c(C(=O)O)c2)ccc1OC(=O)c1cccs1	1.6	-17	4	0.7	2.4*
COc1cccc(OC)c1C(=O)N1CCN(Cc2ccc3c(c2)OCO3)CC1	1.2	4	-3	0.9	1.1
CC1CC(C)(C)CC2(C1)NC(=S)N(c1ccccc1)N2 (centres undefined)	1.7	4	12	1	2*
COc1ccc(N2C(=O)CC(Sc3nc4c(cc3C#N)CCC4)C2=O)cc1 (centres undefined)	0.8	9	-2	0.7	0.4
COc1ccccc1NS(=O)(=O)c1cccc(C(=O)N/N=C(\C)c2ccc3c(c2)OCCO3)c1	0.9	99*	10	0.9	1
O=C(COC(=O)c1cc(Br)ccc1Cl)NC1CCCC1	1	-2	7	0.9	1
Cc1nc2nc(SCC(=O)c3ccc([N+](=O)[O-])cc3)[nH]c2cc1Br	0.9	-2	-16	1	1
CN(C(=O)c1ccccc1OC1CCN(S(C)(=O)=O)CC1)C1CCOC1 (centres undefined)	1.1	-2	8	1.1	1.1
CCc1cccc(CC)c1NC(=S)N(CCN(C)C)C(C)c1cccnc1 (centres undefined)	1.1	12	-1	1	1
COc1ccccc1NC(=O)CSC(N)=O	1	-5	12	0.8	1
Cc1cc(C)c(NC(=S)NCCCSC2CCCCC2)c(C)c1	1	57*	75*	0.8	1
CC(C)C(C)(C#N)NC(=O)CSc1nc2scc(-c3ccc(F)cc3)c2c(=O)n1Cc1ccccc1 (centres undefined)	0.8	35	8	0.7	0.8
COc1ccc(/C=C/C(=O)NC2CCCCCCC2)cc1S(=O)(=O)N1CCOCC1	1	88*	-10	0.9	1
COCCNC(=S)N1CCC(NC(=O)c2ccco2)CC1	1	10	-2	0.9	1
O=C(O)c1ccc(N/N=C/c2ccc(-c3ccccc3)cc2)cc1	1.6	6	68	0.7	2.4*
